Data as given in publication PMC8682764 (Nucleic Acids Research, 2021).
Where a SMILES comes first, the peptide text is derived from it. Bridges are numbered along the chain shown (N, C = ends). [ ]: non-standard residue; d: D form. The star is where a group is joined. d(αMeK) = C[C@@](N)(CCCCN)C(=O)O; dPhg = N[C@@H](C(=O)O)c1ccccc1; Isobutyryl = CC(C)C(=O)*; Abu = CC[C@H](N)C(=O)O

Key:
[1] = tested on: WDR5 / MBP-LANAΔ33–888 interaction; assay: Co-precipitation of WDR5 with MBP-LANAΔ33–888; format: binding; conditions: co-precipitation with MBP-LANAΔ33–888, Coomassie blue detection
[2] = tested on: WDR5 in LANA/MLL1 complex; assay: Co-precipitation of ASH2L, RbBP5, WDR5 or MLL1-SET with MBP-LANAΔ33–888; format: binding; conditions: co-precipitation with MBP-LANAΔ33–888, immunoblot
[3] = tested on: WDR5 WIN binding pocket / MLL1-WDR5 interaction; conditions: cited from earlier work
WDR5 = assay: Co-IP of GFP-LANA regions with Flag-WDR5; format: binding; conditions: co-IP after expression in 293T cells, anti-Flag
Procedure, shortened: (§1)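 Incubated overnight at 4°C with anti-Flag M2 (2 μg) agarose beads. Beads washed 3–6 times in lysis buffer and eluted in SDS buffer. Proteins resolved by SDS-PAGE and detected by western blot.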

MLL1 = assay: Co-IP of GFP-LANA regions with MLL1; format: binding; conditions: co-IP after expression in 293T cells, anti-Flag
Procedure, shortened: as §1

| Molecule | effect on WDR5-LANA interaction [1] | exclusion of WDR5 from LANA/MLL1 complex [2] | MLL1-WDR5 interaction inhibition [3] | interaction with WDR5 (WDR5) | interaction with MLL1 (MLL1) |
| --- | --- | --- | --- | --- | --- |
| CC[C@@H]1NC(=O)[C@H](CCCN=C(N)N)NC(=O)[C@](C)(NC(=O)C(C)C)CCCCNC(=O)[C@@H](c2ccccc2)NC1=O [MM-401] (Isobutyryl-[d(αMeK)]R[Abu][dPhg]; lactam 1-C) | blocked the interaction of WDR5 with LANA | excluded nearly all WDR5 from the LANA/MLL1 complex | occupies the WDR5 WIN binding pocket and thereby inhibits MLL1-WDR5 interaction | – | – |
| LANA 779–1049: GFP-LANA fragment 779–1049 (protein, left off: GFP, end not stated, kept) QEQELEEQEQELEEQEQELEEQEQELEEQEQELEEQEQELEEQEQELEEQEQELEEQEQELEEQEVEEQEQEVEEQEQEQEEQELEEVEEQEQEQEEQEEQELEEVEEQEEQELEEVEEQEEQELEEVEEQEQQELEEVEEQEQQGVEQQEQETVEEPIILHGSSSEDEMEVDYPVVSTHEQIASSPPGDNTPDDDPQPGPSREYRYVLRTSPPHRPGVRMRRVPVTHPKKPHPRYQQPPVPYRQIDDCPAKARPQHIFYRRFLGKDGRRD | – | – | – | interacted with LANA 779–1049 | did not |
